{"source": "ChEMBL document CHEMBL4732039", "about": "“Introduction of a cyano group at the 2-position of an (R,S)-3-hydroxy-2-(phosphonomethoxy)propyl (HPMP) derivative of thymine elicits selective anti-HBV activity” (RSC Med Chem, 2021)", "key": {"Human betaherpesvirus 5 [1]": {"system": "Human betaherpesvirus 5", "experiment": "Antiviral activity against HCMV AD169 infected in human embryonic lung cells", "format": "functional, cell-based", "conditions": "Human betaherpesvirus 5, AD169, Lung; call rule not given here"}, "[2]": {"experiment": "Selectivity index, ratio of CC50 of human HepG2.2.2.15 cells to EC50 of antiviral activity against HBV infected in human HepG2.2.2.15 cells", "format": "toxicity, cell-based", "conditions": "read-out: Ratio CC50/EC50"}, "[3]": {"experiment": "Cytotoxicity against human HepG2.2.2.15 cells assessed as reduction in cell viability incubated for 6 days by cell titer glo assay", "format": "cell-based", "conditions": "time 6 day"}, "[4]": {"experiment": "Selectivity index, ratio of CC50 of human HFF cells to EC50 of antiviral activity against VZV", "format": "toxicity", "conditions": "read-out: Ratio CC50/EC50"}, "Hepatitis B virus": {"system": "Hepatitis B virus", "experiment": "Antiviral activity against HBV infected in human HepG2.2.2.15 cells assessed as inhibition of viral replication preincubated for 3 days followed by media replenishment with fresh drug and further incubated for 3 days by qPCR analysis", "format": "functional, organism-based", "conditions": "for EC50: HepG2 2.2.15; for EC90: HepG2 2.2.15, 144 h, time 6 day", "method_in_brief": "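HepG2 2.2.15 human hepatoblastoma cells, carrying two copies of wild-type HBV (strain ayw) genome and constitutively producing virus. Extracellular HBV DNA copy number from released virions quantified by real-time TaqMan qPCR. […] Lamivudine (3TC) was the positive control.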"}, "[5]": {"experiment": "Cytotoxicity against human HFF cells assessed as reduction in cell viability incubated for 14 days by cell titer glo assay", "format": "cell-based", "conditions": "time 14 day"}, "[6]": {"system": "Human immunodeficiency virus 2", "experiment": "Antiviral activity against HIV-2 ROD infected in human MT4 cells assessed as reduction in virus-induced cytopathic effect measured after 5 days by MTT assay", "format": "functional, organism-based", "method_in_brief": "(§1)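 MT-4 cells infected with wild-type HIV-1 IIIB or HIV-2 ROD. Protection read out by MTT assay. Cytotoxicity was assessed in parallel in uninfected MT-4 cells.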"}, "[7]": {"system": "Human immunodeficiency virus 1", "experiment": "Antiviral activity against HIV-1 3B infected in human MT4 cells assessed as reduction in virus-induced cytopathic effect measured after 5 days by MTT assay", "format": "functional, organism-based", "method_in_brief": "as §1"}, "Human alphaherpesvirus 3": {"system": "Human alphaherpesvirus 3", "experiment": "Antiviral activity against VZV infected in human HFF cells assessed as reduction in virus-induced cytopathic effect incubated for 14 days by cell-titer glo assay", "format": "functional, organism-based", "conditions": "Human alphaherpesvirus 3, HFF, 336 h; for EC90: time 14 day"}, "[8]": {"experiment": "Selectivity index, ratio of CC50 for human HFF cells to EC50 for antiviral activity against HCMV AD169"}, "Human betaherpesvirus 5 [9]": {"system": "Human betaherpesvirus 5", "experiment": "Antiviral activity against HCMV AD169 infected in human HFF cells assessed as reduction in virus-induced cytopathic effect incubated for 14 days by cell-titer glo assay", "format": "functional, cell-based", "conditions": "Human betaherpesvirus 5, AD169, HFF, 336 h; for EC90: time 14 day"}}}
{"molecule": "Nc1ncnc2c1ncn2C[C@@H](CO)OCP(=O)(O)O", "values": [{"measurement": "EC50", "setting": "Human betaherpesvirus 5 [1]", "result": 1, "unit": "µM"}]}
{"molecule": "CCN(CC)CC.N#CC(CO)(Cn1ccc(N)nc1=O)OCP(=O)(O)O", "note": "(stereo not drawn)", "values": [{"measurement": "selectivity ratio", "setting": "[2]", "result": 1}, {"measurement": "CC50 at 144 h", "setting": "[3]", "result": "> 100", "unit": "µM"}, {"measurement": "selectivity ratio", "setting": "[4]", "result": 1}, {"measurement": "EC50", "setting": "Hepatitis B virus", "result": "> 100", "unit": "µM"}, {"measurement": "EC90", "setting": "Hepatitis B virus", "result": "> 100", "unit": "µM"}, {"measurement": "CC50 at 336 h", "setting": "[5]", "result": "> 150", "unit": "µM"}, {"measurement": "EC50", "setting": "[6]; mt4", "result": "Not Active"}, {"measurement": "EC50", "setting": "[7]; mt4", "result": "Not Active"}, {"measurement": "EC50", "setting": "Human alphaherpesvirus 3", "result": "> 150", "unit": "µM"}, {"measurement": "EC90", "setting": "Human alphaherpesvirus 3", "result": "> 150", "unit": "µM"}, {"measurement": "Ratio CC50/EC50", "setting": "[8]", "result": 1}, {"measurement": "EC50", "setting": "Human betaherpesvirus 5 [9]", "result": "> 150", "unit": "µM"}, {"measurement": "EC90", "setting": "Human betaherpesvirus 5 [9]", "result": "> 150", "unit": "µM"}]}
{"molecule": "CCN(CC)CC.N#CC(CO)(Cn1cnc2c(N)ncnc21)OCP(=O)(O)O", "note": "(stereo not drawn)", "values": [{"measurement": "CC50 at 144 h", "setting": "[3]", "result": "> 100", "unit": "µM"}, {"measurement": "selectivity ratio", "setting": "[4]", "result": 1}, {"measurement": "EC50", "setting": "Hepatitis B virus", "result": 3.6, "unit": "µM"}, {"measurement": "EC90", "setting": "Hepatitis B virus", "result": 9.9, "unit": "µM"}, {"measurement": "CC50 at 336 h", "setting": "[5]", "result": "> 150", "unit": "µM"}, {"measurement": "EC50", "setting": "[6]; mt4", "result": "Not Active"}, {"measurement": "EC50", "setting": "[7]; mt4", "result": "Not Active"}, {"measurement": "EC50", "setting": "Human alphaherpesvirus 3", "result": 106, "unit": "µM"}, {"measurement": "EC90", "setting": "Human alphaherpesvirus 3", "result": "> 150", "unit": "µM"}, {"measurement": "Ratio CC50/EC50", "setting": "[8]", "result": ">137"}, {"measurement": "EC50", "setting": "Human betaherpesvirus 5 [9]", "result": 1.1, "unit": "µM"}, {"measurement": "EC90", "setting": "Human betaherpesvirus 5 [9]", "result": "> 150", "unit": "µM"}]}
{"molecule": "CCN(CC)CC.N#CC(CO)(Cn1cnc2c(=O)[nH]c(N)nc21)OCP(=O)(O)O", "note": "(stereo not drawn)", "values": [{"measurement": "selectivity ratio", "setting": "[2]", "result": 1}, {"measurement": "CC50 at 144 h", "setting": "[3]", "result": "> 100", "unit": "µM"}, {"measurement": "selectivity ratio", "setting": "[4]", "result": 47}, {"measurement": "EC50", "setting": "Hepatitis B virus", "result": "> 100", "unit": "µM"}, {"measurement": "EC90", "setting": "Hepatitis B virus", "result": "> 100", "unit": "µM"}, {"measurement": "CC50 at 336 h", "setting": "[5]", "result": 102, "unit": "µM"}, {"measurement": "EC50", "setting": "[6]; Human immunodeficiency virus 2, ROD, MT4, 120 h, read-out: EC50", "result": 33.7, "unit": "µM"}, {"measurement": "EC50", "setting": "[7]; Human immunodeficiency virus 1, 3B, MT4, 120 h, read-out: EC50", "result": 51, "unit": "µM"}, {"measurement": "EC50", "setting": "Human alphaherpesvirus 3", "result": 2.08, "unit": "µM"}, {"measurement": "EC90", "setting": "Human alphaherpesvirus 3", "result": "> 30", "unit": "µM"}, {"measurement": "Ratio CC50/EC50", "setting": "[8]", "result": 50}, {"measurement": "EC50", "setting": "Human betaherpesvirus 5 [9]", "result": 2, "unit": "µM"}, {"measurement": "EC90", "setting": "Human betaherpesvirus 5 [9]", "result": "> 30", "unit": "µM"}]}
{"molecule": "CCN(CC)CC.Cc1cn(CC(C#N)(CO)OCP(=O)(O)O)c(=O)[nH]c1=O", "note": "(stereo not drawn)", "values": [{"measurement": "selectivity ratio", "setting": "[2]", "result": "> 302000"}, {"measurement": "CC50 at 144 h", "setting": "[3]", "result": "> 100", "unit": "µM"}, {"measurement": "selectivity ratio", "setting": "[4]", "result": 1}, {"measurement": "EC50", "setting": "Hepatitis B virus", "result": 0.33, "unit": "µM"}, {"measurement": "EC90", "setting": "Hepatitis B virus", "result": 0.79, "unit": "µM"}, {"measurement": "CC50 at 336 h", "setting": "[5]", "result": "> 150", "unit": "µM"}, {"measurement": "EC50", "setting": "[6]; mt4", "result": "Not Active"}, {"measurement": "EC50", "setting": "[7]; mt4", "result": "Not Active"}, {"measurement": "EC50", "setting": "Human alphaherpesvirus 3", "result": "> 150", "unit": "µM"}, {"measurement": "EC90", "setting": "Human alphaherpesvirus 3", "result": "> 150", "unit": "µM"}, {"measurement": "Ratio CC50/EC50", "setting": "[8]", "result": 1}, {"measurement": "EC50", "setting": "Human betaherpesvirus 5 [9]", "result": "> 150", "unit": "µM"}, {"measurement": "EC90", "setting": "Human betaherpesvirus 5 [9]", "result": "> 150", "unit": "µM"}]}
{"molecule": "CCN(CC)CC.N#CC(CO)(Cn1ccc(=O)[nH]c1=O)OCP(=O)(O)O", "note": "(stereo not drawn)", "values": [{"measurement": "selectivity ratio", "setting": "[2]", "result": 1}, {"measurement": "CC50 at 144 h", "setting": "[3]", "result": "> 100", "unit": "µM"}, {"measurement": "selectivity ratio", "setting": "[4]", "result": 1}, {"measurement": "EC50", "setting": "Hepatitis B virus", "result": "> 100", "unit": "µM"}, {"measurement": "EC90", "setting": "Hepatitis B virus", "result": "> 100", "unit": "µM"}, {"measurement": "CC50 at 336 h", "setting": "[5]", "result": "> 150", "unit": "µM"}, {"measurement": "EC50", "setting": "[6]; mt4", "result": "Not Active"}, {"measurement": "EC50", "setting": "[7]; mt4", "result": "Not Active"}, {"measurement": "EC50", "setting": "Human alphaherpesvirus 3", "result": "> 150", "unit": "µM"}, {"measurement": "EC90", "setting": "Human alphaherpesvirus 3", "result": "> 150", "unit": "µM"}, {"measurement": "Ratio CC50/EC50", "setting": "[8]", "result": 1}, {"measurement": "EC50", "setting": "Human betaherpesvirus 5 [9]", "result": "> 150", "unit": "µM"}, {"measurement": "EC90", "setting": "Human betaherpesvirus 5 [9]", "result": "> 150", "unit": "µM"}]}
{"molecule": "Nc1nc2c(ncn2COC(CO)CO)c(=O)[nH]1", "note": "[GANCICLOVIR]", "values": [{"measurement": "CC50 at 336 h", "setting": "[5]", "result": "> 150", "unit": "µM"}, {"measurement": "EC50", "setting": "Human betaherpesvirus 5 [9]", "result": 0.9, "unit": "µM"}, {"measurement": "EC90", "setting": "Human betaherpesvirus 5 [9]", "result": 74.2, "unit": "µM"}]}
